Assay results reported in ChEMBL document CHEMBL1177835, “A note to the biological activity of benzoxazine derivatives containing the thioxo group” (Eur J Med Chem, 2010).
≈ marks a conversion by molar mass, not a printed value.

Tests used:
[1] = system: Mycobacterium tuberculosis; assay: Antimycobacterial activity against Mycobacterium tuberculosis CNCTC My 331/88 after 14 days by microdilution method; assay type: functional; settings: CNCTC My 331/88, 336 h
Outline: (§1)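 MIC determined by a dilution micromethod. Strains came from the Czech National Collection of Type Cultures, Prague. Compounds were added to the medium as DMSO solutions. Each inoculum was also plated in parallel on Löwenstein–Jensen medium to check its sterility and growth. The M. avium strain is identical with ATCC 25291 and resistant to INH.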

[2] = system: Mycobacterium tuberculosis; assay: Antimycobacterial activity against Mycobacterium tuberculosis CNCTC My 331/88 after 21 days by microdilution method; assay type: functional; settings: CNCTC My 331/88, 504 h; outline: as §1
Mycobacterium avium [3] = assay: Antimycobacterial activity against Mycobacterium avium CNCTC My 330/88 after 14 days by microdilution method; assay type: functional; settings: CNCTC My 330/88, 336 h; outline: as §1
Mycobacterium avium [4] = assay: Antimycobacterial activity against Mycobacterium avium CNCTC My 330/88 after 21 days by microdilution method; assay type: functional; settings: CNCTC My 330/88, 504 h; outline: as §1
Mycobacterium kansasii [5] = assay: Antimycobacterial activity against Mycobacterium kansasii CNCTC My 235/80 after 14 days by microdilution method; assay type: functional; settings: CNCTC My 235/80, 336 h
Outline: (§2)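 Dilution micromethod for MIC; compounds added to medium as DMSO solutions. Each strain also inoculated onto Löwenstein–Jensen medium to control inoculum sterility and growth. Strain 6509/96 is a clinical isolate; CNCTC strains from the Czech national type culture collection.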

Mycobacterium kansasii [6] = assay: Antimycobacterial activity against Mycobacterium kansasii CNCTC My 235/80 after 21 days by microdilution method; assay type: functional; settings: CNCTC My 235/80, 504 h; outline: as §2
Mycobacterium kansasii [7] = assay: Antimycobacterial activity against Mycobacterium kansasii 6509/96 after 14 days by microdilution method; assay type: functional; settings: 6509/96, 336 h; outline: as §2
Mycobacterium kansasii [8] = assay: Antimycobacterial activity against Mycobacterium kansasii 6509/96 after 21 days by microdilution method; assay type: functional; settings: 6509/96, 504 h; outline: as §2
HeLa = assay: Cytotoxicity against human HeLa cells after 72 hrs by using methylene blue staining; assay type: functional, cell-based
Outline: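 HeLa cells in RPMI 1640 with supplements, preincubated 48 h without compound. Compound dilutions were then applied to subconfluent monolayers for 72 h at 37 °C, 5% CO2. Cells were glutaraldehyde-fixed, stained with 0.05% methylene blue, eluted with 0.33 N HCl and read at OD 660 nm. CC50 taken at 50% intersection versus negative control.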

K562 = assay: Antiproliferative activity against human K562 cells after 72 hrs by celltiter-blue assay; assay type: functional, cell-based
Outline: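 K-562 grown in RPMI 1640 with ultraglutamine, gentamicin, 10% heat-inactivated FBS at 37 °C; about 10,000 cells/well. Compounds dissolved in DMSO and diluted in DMEM, incubated 72 h at 37 °C, 5% CO2. Viability read by CellTiter-Blue resazurin reduction. GI50 taken where the dose-response curve crosses 50% of untreated control.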

HUVEC = assay: Antiproliferative activity against HUVEC after 72 hrs by using methylene blue staining; assay type: cell-based; settings: human
Outline: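 HUVEC in culture medium with ultraglutamine, gentamicin, 10% heat-inactivated FBS, 37 °C. Harvested in log phase by trypsinization; about 10,000 cells/well. Compounds in DMSO, diluted in DMEM, incubated 72 h at 37 °C, 5% CO2. Cells then glutaraldehyde-fixed, stained with 0.05% methylene blue for 15 min, eluted with 0.33 N HCl, OD 660 nm. GI50 taken at 50% intersection versus untreated control.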

| Structure (SMILES) | MIC [1] | MIC [2] | MIC (Mycobacterium avium [3]) | MIC (Mycobacterium avium [4]) | MIC (Mycobacterium kansasii [5]) | MIC (Mycobacterium kansasii [6]) | MIC (Mycobacterium kansasii [7]) | MIC (Mycobacterium kansasii [8]) | Activity (HeLa) | Activity (K562) | Activity (HUVEC) |
| --- | --- | --- | --- | --- | --- | --- | --- | --- | --- | --- | --- |
| O=c1oc2c(Cl)cc(Cl)cc2c(=O)n1Cc1ccc(Cl)c(Cl)c1 | 62.5 µM (≈ 24.4 µg/mL) | 125 µM (≈ 48.9 µg/mL) | 125 µM (≈ 48.9 µg/mL) | 125 µM (≈ 48.9 µg/mL) | 125 µM (≈ 48.9 µg/mL) | 125 µM (≈ 48.9 µg/mL) | 125 µM (≈ 48.9 µg/mL) | 125 µM (≈ 48.9 µg/mL) | Toxic | Toxic | Toxic |
| S=c1oc2ccccc2c(=S)n1Cc1ccc(Cl)c(Cl)c1 | 1 µM (≈ 0.354 µg/mL) | 2 µM (≈ 0.709 µg/mL) | 0.5 µM (≈ 0.177 µg/mL) | 0.5 µM (≈ 0.177 µg/mL) | 4 µM (≈ 1.42 µg/mL) | 4 µM (≈ 1.42 µg/mL) | 4 µM (≈ 1.42 µg/mL) | 4 µM (≈ 1.42 µg/mL) | – | – | – |
| O=c1oc2ccc(Br)cc2c(=O)n1Cc1ccccc1 | 62.5 µM (≈ 20.8 µg/mL) | 62.5 µM (≈ 20.8 µg/mL) | 62.5 µM (≈ 20.8 µg/mL) | 62.5 µM (≈ 20.8 µg/mL) | 62.5 µM (≈ 20.8 µg/mL) | 125 µM (≈ 41.5 µg/mL) | 62.5 µM (≈ 20.8 µg/mL) | 125 µM (≈ 41.5 µg/mL) | Toxic | Toxic | Toxic |
| NNC(=O)c1ccncc1 [ISONIAZID] | 1 µM (≈ 0.137 µg/mL) | 1 µM (≈ 0.137 µg/mL) | > 250 µM | > 250 µM | > 250 µM | > 250 µM | 8 µM (≈ 1.1 µg/mL) | 8 µM (≈ 1.1 µg/mL) | – | – | – |
| O=c1oc2ccc(Cl)cc2c(=S)n1Cc1ccccc1 | 1 µM (≈ 0.304 µg/mL) | 2 µM (≈ 0.608 µg/mL) | 4 µM (≈ 1.22 µg/mL) | 8 µM (≈ 2.43 µg/mL) | 8 µM (≈ 2.43 µg/mL) | 8 µM (≈ 2.43 µg/mL) | 4 µM (≈ 1.22 µg/mL) | 4 µM (≈ 1.22 µg/mL) | Toxic | Toxic | Toxic |
| O=c1oc2ccccc2c(=O)n1Cc1ccc(Cl)c(Cl)c1 | 32 µM (≈ 10.3 µg/mL) | 32 µM (≈ 10.3 µg/mL) | 32 µM (≈ 10.3 µg/mL) | 32 µM (≈ 10.3 µg/mL) | 62.5 µM (≈ 20.1 µg/mL) | 62.5 µM (≈ 20.1 µg/mL) | 62.5 µM (≈ 20.1 µg/mL) | 62.5 µM (≈ 20.1 µg/mL) | Toxic | Toxic | Toxic |
| O=c1oc2ccccc2c(=S)n1Cc1ccc(Cl)c(Cl)c1 | 1 µM (≈ 0.338 µg/mL) | 1 µM (≈ 0.338 µg/mL) | 1 µM (≈ 0.338 µg/mL) | 1 µM (≈ 0.338 µg/mL) | 2 µM (≈ 0.676 µg/mL) | 4 µM (≈ 1.35 µg/mL) | 2 µM (≈ 0.676 µg/mL) | 4 µM (≈ 1.35 µg/mL) | Toxic | Toxic | Toxic |
| Cc1ccc2oc(=O)n(Cc3ccccc3)c(=S)c2c1 | 1 µM (≈ 0.283 µg/mL) | 1 µM (≈ 0.283 µg/mL) | 2 µM (≈ 0.567 µg/mL) | 2 µM (≈ 0.567 µg/mL) | 1 µM (≈ 0.283 µg/mL) | 2 µM (≈ 0.567 µg/mL) | 1 µM (≈ 0.283 µg/mL) | 2 µM (≈ 0.567 µg/mL) | Toxic | Toxic | Toxic |
| O=c1oc2ccc(Cl)cc2c(=O)n1Cc1ccc(Cl)c(Cl)c1 | 16 µM (≈ 5.71 µg/mL) | 16 µM (≈ 5.71 µg/mL) | 16 µM (≈ 5.71 µg/mL) | 32 µM (≈ 11.4 µg/mL) | 62.5 µM (≈ 22.3 µg/mL) | 62.5 µM (≈ 22.3 µg/mL) | 62.5 µM (≈ 22.3 µg/mL) | 62.5 µM (≈ 22.3 µg/mL) | Toxic | Toxic | Toxic |
| CO[C@H]1/C=C/O[C@@]2(C)Oc3c(C)c(O)c4c(O)c(c(/C=N/N5CCN(C)CC5)c(O)c4c3C2=O)NC(=O)/C(C)=C\C=C\[C@H](C)[C@H](O)[C@@H](C)[C@@H](O)[C@@H](C)[C@H](OC(C)=O)[C@@H]1C [RIFAMPIN] | 0.25 µM (≈ 0.206 µg/mL) | 0.5 µM (≈ 0.411 µg/mL) | 16 µM (≈ 13.2 µg/mL) | 65 µM (≈ 53.5 µg/mL) | 0.25 µM (≈ 0.206 µg/mL) | 0.25 µM (≈ 0.206 µg/mL) | 0.125 µM (≈ 0.103 µg/mL) | 0.25 µM (≈ 0.206 µg/mL) | – | – | – |
| O=c1oc2c(Cl)cc(Cl)cc2c(=S)n1Cc1ccc(Cl)c(Cl)c1 | 2 µM (≈ 0.814 µg/mL) | 2 µM (≈ 0.814 µg/mL) | 4 µM (≈ 1.63 µg/mL) | 4 µM (≈ 1.63 µg/mL) | 16 µM (≈ 6.51 µg/mL) | 16 µM (≈ 6.51 µg/mL) | 16 µM (≈ 6.51 µg/mL) | 16 µM (≈ 6.51 µg/mL) | Toxic | Toxic | Toxic |
| S=c1oc2c(Cl)cc(Cl)cc2c(=S)n1Cc1ccc(Cl)c(Cl)c1 | 32 µM (≈ 13.5 µg/mL) | 32 µM (≈ 13.5 µg/mL) | 62.5 µM (≈ 26.4 µg/mL) | 62.5 µM (≈ 26.4 µg/mL) | 62.5 µM (≈ 26.4 µg/mL) | 62.5 µM (≈ 26.4 µg/mL) | 62.5 µM (≈ 26.4 µg/mL) | 62.5 µM (≈ 26.4 µg/mL) | – | – | – |
